Screens from PubChem.
PfGluPho inh = PfG6PD enzyme inhibitors, primary screen, biochemical, fluorescence intensity, uHTS. glucose-6-phosphate dehydrogenase-6-phosphogluconolactonase (Plasmodium falciparum 3D7). PfGluPho enzyme, NADPH resazurin-diaphorase fluorescence. inhibition, % at 20 µM. 0.78% of 350,000 active;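 active = inhibition reaching at least a set limit at 20 µM in the primary screen, cut at about 59% in these data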
HKDC1 inh = HKDC1 hexokinase inhibitors, primary screen, biochemical, fluorescence, uHTS. inhibition, % at 20 µM. AID 493160, 2011. recombinant HKDC1, G6PDH/diaphorase resazurin coupled fluorescence. 0.16% of 340,000 active;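 active = inhibition above about 35% when tested at 20 µM, limit read from the data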
Target sequence (Q2TB90 whole entry, looked up): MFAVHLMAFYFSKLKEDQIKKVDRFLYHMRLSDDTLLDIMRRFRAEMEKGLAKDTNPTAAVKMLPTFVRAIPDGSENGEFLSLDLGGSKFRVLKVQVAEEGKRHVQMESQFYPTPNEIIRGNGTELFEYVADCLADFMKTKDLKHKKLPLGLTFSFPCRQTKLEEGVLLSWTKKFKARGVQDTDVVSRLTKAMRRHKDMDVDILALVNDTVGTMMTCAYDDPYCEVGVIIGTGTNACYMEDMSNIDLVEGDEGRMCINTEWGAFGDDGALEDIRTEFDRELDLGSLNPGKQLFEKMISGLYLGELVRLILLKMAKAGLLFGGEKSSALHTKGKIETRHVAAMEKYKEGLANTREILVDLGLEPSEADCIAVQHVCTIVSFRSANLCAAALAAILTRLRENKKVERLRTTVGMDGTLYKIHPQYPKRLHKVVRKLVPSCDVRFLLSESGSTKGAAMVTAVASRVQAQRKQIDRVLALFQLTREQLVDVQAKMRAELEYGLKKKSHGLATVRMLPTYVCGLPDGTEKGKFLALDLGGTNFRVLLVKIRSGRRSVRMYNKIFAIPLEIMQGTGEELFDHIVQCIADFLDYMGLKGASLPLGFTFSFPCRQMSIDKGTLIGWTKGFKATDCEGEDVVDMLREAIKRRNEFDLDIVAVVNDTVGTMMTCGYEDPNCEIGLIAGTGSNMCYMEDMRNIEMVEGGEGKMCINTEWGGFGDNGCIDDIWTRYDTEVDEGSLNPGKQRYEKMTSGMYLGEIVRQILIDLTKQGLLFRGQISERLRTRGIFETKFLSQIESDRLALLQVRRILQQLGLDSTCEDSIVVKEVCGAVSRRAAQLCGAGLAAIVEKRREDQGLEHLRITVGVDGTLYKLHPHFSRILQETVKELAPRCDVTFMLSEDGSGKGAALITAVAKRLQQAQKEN
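Test system: recombinant HKDC1 (HK5) hexokinase enzyme, produced in-house / Doses: 20 µM test compound, 1% DMSO / Timing: 90 min, room temperature / Detection: G6PDH/diaphorase-coupled fluorescence, 1 mM NADP, 100 µM resazurin, 525/613 nm / Control set: DMSO wells with and without enzyme mix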
G6PDH CS = L. mesenteroides G6PDH inhibitors, counter-screen for G6PDH-coupled screening assays, biochemical, Leuconostoc mesenteroides enzyme | AID 1020, 2008 | glucose-6-phosphate dehydrogenase [Leuconostoc mesenteroides] | Purified L. mesenteroides G6PDH, diaphorase/resazurin coupled fluorescence, 45 min | inhibition, % at 5 µM | 0.12% of 200,000 active; in the data active = inhibition above about 50%
Diaph act CS = compounds boosting diaphorase resazurin reduction – biochemical, uHTS, resorufin fluorescence, counter-screen for diaphorase-coupled primary assays, primary screen; Diaphorase/resazurin coupled assay, 16 min; hits give high values; 1 = vehicle wells, 0 = NADH-free wells; 0.005% of 190,000 active; AID 1229, 2008; activation factor at 20 µM;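 active = diaphorase activity raised at least twofold by the compound at 20 µM; inactive = activation factor below 2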
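Test system: Clostridium kluyveri diaphorase, purified enzyme; input: enzyme 0.07 U/mL final; buffer or medium: 50 mM HEPES pH 7.4 with 4.542 mM MgCl2, 0.005% Tween 20; also added: 0.114 mM NADH and 0.1 mM resazurin, final amounts; schedule: 16 min enzyme reaction, ambient temperature; technique: fluorescence of resorufin, 544 nm excitation, 590 nm emission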
Diaph inh CS = diaphorase inhibitors and chemical oxidizers, primary screen, counter-screen for diaphorase-coupled primary assays, biochemical, uHTS, resorufin fluorescence. diaphorase resazurin-to-resorufin fluorescence, NADH, 16 min; bacterial (C. kluyveri) enzyme, not human. inhibition, % at 20 µM. 0.69% of 190,000 active. AID 1217, 2008;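 active = primary screen inhibition at 20 µM above a set limit, cut at about 50% in these data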
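Assay system – diaphorase enzyme from Clostridium kluyveri · Amount – diaphorase 0.14 U/mL (working solution) · Times – reaction incubation of 16 min at room temperature · Controls – No-NADH positive control and DMSO neutral control · Signal – resorufin fluorescence 544/590 nm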
PfG6PD confirm = PfG6PD inhibitors, hit retest, confirmation, biochemical, fluorescence intensity, single concentration | shares compounds with PfGluPho inh | 34% of 2,400 active | recombinant PfGluPho, NADPH-diaphorase-resazurin fluorescence | inhibition, % at 20 µM;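 active = inhibition of at least 50% at 20 µM in any single replicate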
Diaph ctr 10uM = diaphorase inhibitors and chemical oxidizers, confirmation, counter-screen for P. falciparum G6PD inhibitor project, biochemical, fluorescence intensity, 10 µM NADPH; diaphorase-coupled resazurin reduction, NADPH 10 uM; shares compounds with PfGluPho inh; AID 504862, 2011; 39% of 820 active; inhibition, % at 20 µM;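 active = average inhibition reaching 50% or more with the compound at 20 µM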;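 also: resorufin red fluorescence formed as diaphorase reduces resazurin using NADPH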
Diaphorase 30uM = diaphorase inhibitors and chemical oxidizers, confirmation, counter-screen for P. falciparum G6PD inhibitor project, biochemical, fluorescence intensity, 30 µM NADPH; shares compounds with PfGluPho inh; Diaphorase/resazurin coupled assay, resorufin fluorescence; inhibition, % at 20 µM; 29% of 820 active;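 active = inhibition averaging 50% or more, tested at 20 µM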
Of the large screens only hits and unclear results are named; the others gave an inactive call (follow-up assays come after a bar, where shown). Shown are actives, neighbours in structure and some others; about 1.3% of the full set was active somewhere.

CCOC(=O)c1ccc(S(=O)(=O)NNS(=O)(=O)c2ccc(C)cc2)cc1	none (no result: G6PDH CS, Diaph act CS, Diaph inh CS)
CC(C)(C)OC(=O)N1CCC(NC(=O)c2ncn(Cc3ccccc3)c2C(=O)NC2CCN(C(=O)OC(C)(C)C)CC2)CC1	none (no result: G6PDH CS, Diaph act CS, Diaph inh CS)
O=S(=O)(NCc1ccc(Cl)cc1)c1ccc(Cl)nc1	none
Cc1cccc(/N=C/c2c(O)[nH]c3ccccc23)n1	PfGluPho inh 65.0 | PfG6PD confirm inactive
C=CCn1c(SCC(=O)Nc2ccc(F)cc2)nnc1-c1cnccn1	PfGluPho inh 64.3 (no result: G6PDH CS, Diaph act CS, Diaph inh CS) | PfG6PD confirm inactive
CCN(CC)CCOC(=O)/C=C/c1ccccc1	none (no result: G6PDH CS, Diaph act CS, Diaph inh CS)
Cc1c(Cc2ccc3c(c2)OCO3)sc(NC(=O)C2CC2)c1C(N)=O	PfGluPho inh 70.4 (no result: G6PDH CS, Diaph act CS, Diaph inh CS) | PfG6PD confirm inactive
CN(Cc1ccc(F)cc1)S(=O)(=O)c1nnc(NC(=O)c2ccccc2)s1	none (no result: G6PDH CS, Diaph act CS, Diaph inh CS)
COc1ccc(OCc2ccc(C(=O)NN)cc2)cc1	none
NS(=O)(=O)c1cc(C(=O)Nc2ccc3c(c2)OCCCO3)ccc1Cl	none (no result: G6PDH CS, Diaph act CS, Diaph inh CS)
C=CCOc1ccc(CNc2ccc3[nH]c(=O)[nH]c3c2)cc1	none (no result: Diaph act CS, Diaph inh CS)
O=C(Nc1cccnc1)/C(N=Nc1cccnc1)=C(\O)c1ccccc1	none
Cc1ccc(/C=C2/Sc3ccc(C(=O)NCCN4CCOCC4)cc3NC2=O)cc1	none (no result: G6PDH CS, Diaph act CS, Diaph inh CS)
O=C(COc1cccc2ccccc12)N/N=C/c1ccccc1OCc1ccc(C(=O)O)cc1	PfGluPho inh 77 | PfG6PD confirm inactive
COc1ccc(CCNc2nc(-c3ccc(F)cc3)c(CC(=O)O)s2)cc1OC	none (no result: G6PDH CS, Diaph act CS, Diaph inh CS)
CNS(=O)(=O)c1ccc2nc(NC(=O)c3ccc(N4C(=O)CCC4=O)cc3)sc2c1	PfGluPho inh 64 | PfG6PD confirm inactive
CCNCc1ccccc1OCc1ccccc1	none
COc1cc(/C=N/N2CCN(C3c4ccccc4-c4ccccc43)CC2)cc(OC)c1OC	none
O=C(N[C@@H]1c2ccccc2CC[C@@H]1OCc1ccccc1)c1ccc(C(F)(F)F)cc1	none (no result: G6PDH CS, Diaph act CS, Diaph inh CS)
O=c1[nH]c2ccc(NCc3ccccc3OCc3ccc(Cl)cc3)cc2[nH]1	PfGluPho inh 73.1 (no result: G6PDH CS, Diaph act CS, Diaph inh CS) | PfG6PD confirm 47.5 | Diaph ctr 10uM inactive | Diaphorase 30uM inactive
Cc1cccc(Sc2ccc([N+](=O)[O-])cc2[N+](=O)[O-])n1	PfGluPho inh 64 | PfG6PD confirm inactive
CCOC(=O)c1ccc(S(=O)(=O)Nc2cc(C(=O)O)ccc2Cl)cc1	none | PfG6PD confirm inactive
Cc1cc(C)n(CCCNC(=O)C(C)(C)Oc2ccc(Cl)cc2)n1	none (no result: G6PDH CS, Diaph act CS, Diaph inh CS)
N#Cc1cn(CCOc2ccccc2F)c2ccccc12	none
Nc1ccc(N2CCCC2)c(S(=O)(=O)Nc2cccc(C(F)(F)F)c2)c1	PfGluPho inh 80 (no result: G6PDH CS, Diaph act CS, Diaph inh CS) | PfG6PD confirm inactive
Cc1ccc(NC2(C(N)=O)CCCC2)cc1	none (no result: G6PDH CS, Diaph act CS, Diaph inh CS)
CCOc1ccccc1NC(=O)CSc1nnc(-c2cnccn2)n1CC	PfGluPho inh 73.0 | PfG6PD confirm inactive
Cc1ccc(S(=O)(=O)N(CC(=O)NCc2ccco2)Cc2ccccc2F)cc1	PfGluPho inh 72 | PfG6PD confirm inactive
